ChEMBL document CHEMBL2176944, “2-(3-Oxo-1,3-diphenylpropyl)malonic acids as potent allosteric ligands of the PIF pocket of phosphoinositide-dependent kinase-1: development and prodrug concept” (J Med Chem, 2012)
The source made the active and inactive calls. The calls are words filed in the database; no cut-off is given here.

How the values were obtained:
L6 [1] = test: Prodrug conversion in rat L6 cells assessed as production of 2-(3-Oxo-1-phenyl-3-(4-(trifluoromethyl)phenyl)propyl)malonic acid level at 20 uM after 1 hr by mass spectroscopy analysis; type: ADME, cell-based; conditions: l6, 1 h
Outline: (§1)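 Confluent rat L6 cells in serum-free DMEM were exposed to 20 μM ester prodrug for 5–90 min. Cells were then washed with cold PBS, trypsinized and counted. Carbamazepine was added as internal standard, and samples were acidified with HCl and extracted with ethyl acetate. Prodrug and free dicarboxylic acid were quantified by HPLC-MS/MS on a C18 column with TFA-containing gradients. DMSO-treated cells served as control.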

[2] = target: T1, 3-phosphoinositide-dependent protein kinase 1 (Homo sapiens) (UniProt O15530); test: Activation of PDK1 in IGF-I-stimulated HEK293 cells assessed as decrease of phosphorylation of PKCzeta at Thr410 at 50 uM after 2 hrs by Western blot analysis; type: cell-based
T1 sequence (whole entry): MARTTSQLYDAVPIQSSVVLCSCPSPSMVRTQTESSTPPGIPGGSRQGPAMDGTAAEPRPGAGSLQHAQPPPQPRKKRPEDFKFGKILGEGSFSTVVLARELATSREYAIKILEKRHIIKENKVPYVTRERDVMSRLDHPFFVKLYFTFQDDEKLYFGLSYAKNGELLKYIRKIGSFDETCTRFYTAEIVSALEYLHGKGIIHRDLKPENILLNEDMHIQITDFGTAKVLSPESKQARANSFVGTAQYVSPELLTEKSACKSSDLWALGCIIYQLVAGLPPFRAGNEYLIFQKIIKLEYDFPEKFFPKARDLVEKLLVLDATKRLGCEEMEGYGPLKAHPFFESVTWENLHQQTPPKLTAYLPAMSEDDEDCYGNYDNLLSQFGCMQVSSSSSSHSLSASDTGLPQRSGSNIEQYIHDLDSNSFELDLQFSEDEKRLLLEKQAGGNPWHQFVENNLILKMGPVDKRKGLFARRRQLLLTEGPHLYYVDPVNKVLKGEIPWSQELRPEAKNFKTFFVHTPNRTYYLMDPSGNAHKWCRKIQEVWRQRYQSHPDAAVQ
Outline: (§2)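 HEK293 cells in DMEM with 10% FBS were serum-starved 24 h, then given 50 μM compound or DMSO for 2 h and stimulated with IGF-I (10 ng/mL) for 20 min. For S6K and PKCζ, cells were first transiently transfected with GST-fusions of full-length S6K[T412E] and PKCζ (PEI). These proteins were pulled down on glutathione sepharose and immunoblotted for activation-loop phosphorylation (S6K Thr229, PKCζ Thr410), normalized to anti-GST. For PKB, untransfected cell lysates were immunoblotted with phospho-specific antibodies.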

L6 [3] = test: Prodrug conversion in rat L6 cells assessed as production of 2-(3-Oxo-1-phenyl-3-(4-(trifluoromethyl)phenyl)propyl)malonic acid level in cytoplasm at 20 uM […] by mass spectroscopy analysis relative to control; type: ADME, cell-based; conditions: l6, 20 µM
L6 [4] = test: Cellular uptake in rat L6 cells at 20 uM after 5 mins by mass spectroscopy analysis; type: ADME, cell-based; conditions: l6, 5 min; outline: as §1
[5] = target: T1, 3-phosphoinositide-dependent protein kinase 1 (Homo sapiens); test: Activation of PDK1 in IGF-I-stimulated HEK293 cells assessed as decrease of phosphorylation of PKB T-loop at 50 uM after 2 hrs by Western blot analysis; type: cell-based; outline: as §2
L6 [6] = test: Prodrug conversion in rat L6 cells assessed as production of 2-(3-Oxo-1-phenyl-3-(4-(trifluoromethyl)phenyl)propyl)malonic acid level in cytoplasm at 20 uM […] by HPLC analysis; type: ADME, cell-based; conditions: l6, 20 µM
L6 [7] = test: Prodrug conversion in rat L6 cells assessed as prodrug degradation at 20 uM after 1 hr by mass spectroscopy analysis; type: ADME, cell-based; conditions: l6, 1 h
[8] = target: T1, 3-phosphoinositide-dependent protein kinase 1 (Homo sapiens); test: Activation of PDK1 in IGF-I-stimulated HEK293 cells assessed as decrease of phosphorylation of S6K activation loop at 50 uM after 2 hrs by Western blot analysis; type: cell-based; outline: as §2
L6 [9] = test: Prodrug conversion in rat L6 cells assessed as reduction half life of prodrug at 20 uM […] by mass spectroscopy analysis; type: ADME, cell-based; conditions: l6, 20 µM
[10] = Hydrolysis half life of the compound; type: physicochemical
Outline: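 Chemical stability of the ester prodrug was measured in cell-free medium at 37 °C, giving the half-life of spontaneous hydrolysis.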

Drug metabolism (L6 [1]): 80 µM
Activity [2]: inactive
fold change (FC) (L6 [3]): 67
Drug uptake (L6 [4]): Active
Activity [5]: inactive
Drug metabolism (L6 [6]): Active
Drug metabolism (L6 [7]): > 90%
Activity [8]: Active
t1/2 (L6 [9]): 4.3 min
half-life [10]: 4.8 h
SMILES: CC(=O)OCOC(=O)C(C(=O)OCOC(C)=O)C(CC(=O)c1ccc(C(F)(F)F)cc1)c1ccccc1 (stereo not given)
